ChEMBL document CHEMBL3784971, “Synthesis, characterization, antimicrobial and biofilm inhibitory studies of new esterquats” (Bioorg Med Chem Lett, 2016)
≈ marks a conversion by molar mass, not a printed value. Each block holds one compound with its values, some of them ahead of it.

Legend:
Candida albicans [1] = experiment: Fungicidal activity against Candida albicans MTCC 3018 after 24 hrs by serial dilution method; type: functional; conditions: MTCC 3018, 24 h
Candida albicans [2] = experiment: Antimicrobial activity against Candida albicans MTCC 3018 assessed as growth inhibition after 24 hrs by agar well diffusion method; type: functional; conditions: MTCC 3018, 24 h
Candida albicans [3] = experiment: Fungicidal activity against Candida albicans MTCC 854 after 24 hrs by serial dilution method; type: functional; conditions: MTCC 854, 24 h
Candida albicans [4] = experiment: Antimicrobial activity against Candida albicans MTCC 7315 assessed as growth inhibition after 24 hrs by agar well diffusion method; type: functional; conditions: MTCC 7315, 24 h
Micrococcus luteus [5] = experiment: Bactericidal activity against Micrococcus luteus MTCC 2470 after 24 hrs by serial dilution method; type: functional; conditions: MTCC 2470, 24 h
Candida albicans [6] = experiment: Fungicidal activity against Candida albicans MTCC 7315 after 24 hrs by serial dilution method; type: functional; conditions: MTCC 7315, 24 h
[Candida] aaseri [7] = Antimicrobial activity against Candida aaseri MTCC 1962 assessed as growth inhibition after 24 hrs by agar well diffusion method; type: functional; conditions: Yamadazyma aaseri, MTCC 1962, 24 h
Staphylococcus aureus [8] = experiment: Antimicrobial activity against Staphylococcus aureus MLS16 MTCC 2940 assessed as growth inhibition after 24 hrs by agar well diffusion method; type: functional; conditions: MLS16 MTCC 2940, 24 h
Escherichia coli [9] = experiment: Bactericidal activity against Escherichia coli MTCC 739 after 24 hrs by serial dilution method; type: functional; conditions: MTCC 739, 24 h
Staphylococcus aureus [10] = experiment: Antimicrobial activity against Staphylococcus aureus MTCC 96 assessed as growth inhibition after 24 hrs by agar well diffusion method; type: functional; conditions: MTCC 96, 24 h
Staphylococcus aureus [11] = experiment: Antibiofilm activity against Staphylococcus aureus MTCC 96 after 24 hrs by crystal violet staining based assay; type: functional, organism-based; conditions: MTCC 96, 24 h
Summary of the method: (§1)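 Biofilm inhibition tested for amine esters and esterquats. IC50 values (µg/mL) are the mean of three determinations, with ciprofloxacin as reference.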

Staphylococcus aureus [12] = experiment: Bactericidal activity against Staphylococcus aureus MTCC 96 after 24 hrs by serial dilution method; type: functional; conditions: MTCC 96, 24 h
Staphylococcus aureus [13] = experiment: Antibiofilm activity against Staphylococcus aureus MLS16 MTCC 2940 after 24 hrs by crystal violet staining based assay; type: functional, organism-based; conditions: MLS16 MTCC 2940, 24 h; summary of the method: as §1
Bacillus subtilis [14] = experiment: Antimicrobial activity against Bacillus subtilis MTCC 121 assessed as growth inhibition after 24 hrs by agar well diffusion method; type: functional; conditions: MTCC 121, 24 h
Candida albicans [15] = experiment: Antimicrobial activity against Candida albicans MTCC 3017 assessed as growth inhibition after 24 hrs by agar well diffusion method; type: functional; conditions: MTCC 3017, 24 h
Candida albicans [16] = experiment: Fungicidal activity against Candida albicans MTCC 227 after 24 hrs by serial dilution method; type: functional; conditions: MTCC 227, 24 h
Pichia kudriavzevii [17] = experiment: Fungicidal activity against Candida krusei MTCC 3020 after 24 hrs by serial dilution method; type: functional; conditions: MTCC 3020, 24 h
[Candida] aaseri [18] = Fungicidal activity against Candida aaseri MTCC 1962 after 24 hrs by serial dilution method; type: functional; conditions: Yamadazyma aaseri, MTCC 1962, 24 h
Micrococcus luteus [19] = experiment: Antimicrobial activity against Micrococcus luteus MTCC 2470 assessed as growth inhibition after 24 hrs by agar well diffusion method; type: functional; conditions: MTCC 2470, 24 h
Pichia kudriavzevii [20] = experiment: Antimicrobial activity against Candida krusei MTCC 3020 assessed as growth inhibition after 24 hrs by agar well diffusion method; type: functional; conditions: MTCC 3020, 24 h
Candida albicans [21] = experiment: Fungicidal activity against Candida albicans MTCC 4748 after 24 hrs by serial dilution method; type: functional; conditions: MTCC 4748, 24 h
Staphylococcus aureus [22] = experiment: Bactericidal activity against Staphylococcus aureus MLS16 MTCC 2940 after 24 hrs by serial dilution method; type: functional; conditions: MLS16 MTCC 2940, 24 h
Nakaseomyces glabratus [23] = experiment: Antimicrobial activity against Candida glabrata MTCC 3019 assessed as growth inhibition after 24 hrs by agar well diffusion method; type: functional; conditions: MTCC 3019, 24 h
Candida albicans [24] = experiment: Fungicidal activity against Candida albicans MTCC 3958 after 24 hrs by serial dilution method; type: functional; conditions: MTCC 3958, 24 h
Micrococcus luteus [25] = experiment: Antibiofilm activity against Micrococcus luteus MTCC 2470 after 24 hrs by crystal violet staining based assay; type: functional, organism-based; conditions: MTCC 2470, 24 h; summary of the method: as §1
Candida albicans [26] = experiment: Antimicrobial activity against Candida albicans MTCC 1637 assessed as growth inhibition after 24 hrs by agar well diffusion method; type: functional; conditions: MTCC 1637, 24 h
Escherichia coli [27] = experiment: Antimicrobial activity against Escherichia coli MTCC 739 assessed as growth inhibition after 24 hrs by agar well diffusion method; type: functional; conditions: MTCC 739, 24 h
Pichia sporocuriosa [28] = experiment: Antimicrobial activity against Issatchenkia hanoiensis MTCC 4755 assessed as growth inhibition after 24 hrs by agar well diffusion method; type: functional; conditions: MTCC 4755, 24 h
Candida albicans [29] = experiment: Antimicrobial activity against Candida albicans MTCC 227 assessed as growth inhibition after 24 hrs by agar well diffusion method; type: functional; conditions: MTCC 227, 24 h
Candida albicans [30] = experiment: Fungicidal activity against Candida albicans MTCC 3017 after 24 hrs by serial dilution method; type: functional; conditions: MTCC 3017, 24 h
Bacillus subtilis [31] = experiment: Antibiofilm activity against Bacillus subtilis MTCC 121 after 24 hrs by crystal violet staining based assay; type: functional, organism-based; conditions: MTCC 121, 24 h; summary of the method: as §1
Candida albicans [32] = experiment: Antimicrobial activity against Candida albicans MTCC 183 assessed as growth inhibition after 24 hrs by agar well diffusion method; type: functional; conditions: MTCC 183, 24 h
Candida albicans [33] = experiment: Antimicrobial activity against Candida albicans MTCC 4748 assessed as growth inhibition after 24 hrs by agar well diffusion method; type: functional; conditions: MTCC 4748, 24 h
Candida albicans [34] = experiment: Fungicidal activity against Candida albicans MTCC 183 after 24 hrs by serial dilution method; type: functional; conditions: MTCC 183, 24 h
Bacillus subtilis [35] = experiment: Bactericidal activity against Bacillus subtilis MTCC 121 after 24 hrs by serial dilution method; type: functional; conditions: MTCC 121, 24 h
Candida albicans [36] = experiment: Antimicrobial activity against Candida albicans MTCC 854 assessed as growth inhibition after 24 hrs by agar well diffusion method; type: functional; conditions: MTCC 854, 24 h
Pseudomonas aeruginosa = experiment: Antimicrobial activity against Pseudomonas aeruginosa MTCC 2453 assessed as growth inhibition after 24 hrs by agar well diffusion method; type: functional; conditions: MTCC 2453, 24 h
Candida parapsilosis [37] = experiment: Antimicrobial activity against Candida parapsilosis MTCC 1744 assessed as growth inhibition after 24 hrs by agar well diffusion method; type: functional; conditions: Lodderomyces parapsilosis, MTCC 1744, 24 h
Nakaseomyces glabratus [38] = experiment: Fungicidal activity against Candida glabrata MTCC 3019 after 24 hrs by serial dilution method; type: functional; conditions: MTCC 3019, 24 h
Raoultella planticola [39] = experiment: Bactericidal activity against Klebsiella planticola MTCC 530 after 24 hrs by serial dilution method; type: functional; conditions: MTCC 530, 24 h
Candida albicans [40] = experiment: Fungicidal activity against Candida albicans MTCC 1637 after 24 hrs by serial dilution method; type: functional; conditions: MTCC 1637, 24 h
Pichia sporocuriosa [41] = experiment: Fungicidal activity against Issatchenkia hanoiensis MTCC 4755 after 24 hrs by serial dilution method; type: functional; conditions: MTCC 4755, 24 h
Candida parapsilosis [42] = experiment: Fungicidal activity against Candida parapsilosis MTCC 1744 after 24 hrs by serial dilution method; type: functional; conditions: Lodderomyces parapsilosis, MTCC 1744, 24 h
Candida albicans [43] = experiment: Antimicrobial activity against Candida albicans MTCC 3958 assessed as growth inhibition after 24 hrs by agar well diffusion method; type: functional; conditions: MTCC 3958, 24 h
Raoultella planticola [44] = experiment: Antimicrobial activity against Klebsiella planticola MTCC 530 assessed as growth inhibition after 24 hrs by agar well diffusion method; type: functional; conditions: MTCC 530, 24 h

MIC (Candida albicans [2]): 15.6 µg/mL
MIC (Candida albicans [4]): 15.6 µg/mL
MIC ([Candida] aaseri [7]): 15.6 µg/mL
MIC (Staphylococcus aureus [8]): 3.9 µg/mL
MIC (Staphylococcus aureus [10]): 3.9 µg/mL
IC50 (Staphylococcus aureus [11]): 2.5 µg/mL
IC50 (Staphylococcus aureus [13]): 3.6 µg/mL
MIC (Bacillus subtilis [14]): 7.8 µg/mL
MIC (Candida albicans [15]): 15.6 µg/mL
MIC (Micrococcus luteus [19]): 7.8 µg/mL
MIC (Pichia kudriavzevii [20]): 31.2 µg/mL
MIC (Nakaseomyces glabratus [23]): 31.2 µg/mL
IC50 (Micrococcus luteus [25]): 2.5 µg/mL
MIC (Candida albicans [26]): 31.2 µg/mL
MIC (Escherichia coli [27]): > 125 µg/mL
MIC (Pichia sporocuriosa [28]): 15.6 µg/mL
MIC (Candida albicans [29]): 15.6 µg/mL
IC50 (Bacillus subtilis [31]): 4.4 µg/mL
MIC (Candida albicans [32]): 15.6 µg/mL
MIC (Candida albicans [33]): 15.6 µg/mL
MIC (Candida albicans [36]): 31.2 µg/mL
MIC (Pseudomonas aeruginosa): > 125 µg/mL
MIC (Candida parapsilosis [37]): 15.6 µg/mL
MIC (Candida albicans [43]): 15.6 µg/mL
SMILES: COC(=O)CCCCCCCCCC[N+](C)(C1CCCCC1)C1CCCCC1.[Cl-]
MFC (Candida albicans [1]): 62.5 µg/mL
MFC (Candida albicans [3]): 31.2 µg/mL
MBC (Micrococcus luteus [5]): 7.8 µg/mL
MFC (Candida albicans [6]): 31.2 µg/mL
MBC (Escherichia coli [9]): > 125 µg/mL
MBC (Staphylococcus aureus [12]): 7.8 µg/mL
MFC (Candida albicans [16]): 31.2 µg/mL
MFC (Pichia kudriavzevii [17]): 62.5 µg/mL
MFC ([Candida] aaseri [18]): 31.2 µg/mL
MFC (Candida albicans [21]): 31.2 µg/mL
MBC (Staphylococcus aureus [22]): 7.8 µg/mL
MFC (Candida albicans [24]): 31.2 µg/mL
MFC (Candida albicans [30]): 31.2 µg/mL
MFC (Candida albicans [34]): 62.5 µg/mL
MBC (Bacillus subtilis [35]): 15.6 µg/mL
MFC (Nakaseomyces glabratus [38]): 62.5 µg/mL
MBC (Raoultella planticola [39]): > 125 µg/mL
MFC (Candida albicans [40]): 31.2 µg/mL
MFC (Pichia sporocuriosa [41]): 31.2 µg/mL
MFC (Candida parapsilosis [42]): 62.5 µg/mL
MIC (Raoultella planticola [44]): > 125 µg/mL

MIC (Candida albicans [2]): 31.2 µg/mL (≈ 104 µM)
MIC (Candida albicans [4]): 62.5 µg/mL (≈ 209 µM)
MIC ([Candida] aaseri [7]): 15.6 µg/mL (≈ 52.1 µM)
MIC (Staphylococcus aureus [8]): 3.9 µg/mL (≈ 13 µM)
MIC (Staphylococcus aureus [10]): 3.9 µg/mL (≈ 13 µM)
IC50 (Staphylococcus aureus [11]): 2.6 µg/mL (≈ 8.68 µM)
IC50 (Staphylococcus aureus [13]): 3.9 µg/mL (≈ 13 µM)
MIC (Bacillus subtilis [14]): 7.8 µg/mL (≈ 26 µM)
MIC (Candida albicans [15]): 15.6 µg/mL (≈ 52.1 µM)
MIC (Micrococcus luteus [19]): 15.6 µg/mL (≈ 52.1 µM)
MIC (Pichia kudriavzevii [20]): 15.6 µg/mL (≈ 52.1 µM)
MIC (Nakaseomyces glabratus [23]): 31.2 µg/mL (≈ 104 µM)
IC50 (Micrococcus luteus [25]): 2.2 µg/mL (≈ 7.35 µM)
MIC (Candida albicans [26]): 15.6 µg/mL (≈ 52.1 µM)
MIC (Escherichia coli [27]): > 125 µg/mL
MIC (Pichia sporocuriosa [28]): 31.2 µg/mL (≈ 104 µM)
MIC (Candida albicans [29]): 31.2 µg/mL (≈ 104 µM)
IC50 (Bacillus subtilis [31]): 4.2 µg/mL (≈ 14 µM)
MIC (Candida albicans [32]): 31.2 µg/mL (≈ 104 µM)
MIC (Candida albicans [33]): 62.5 µg/mL (≈ 209 µM)
MIC (Candida albicans [36]): 15.6 µg/mL (≈ 52.1 µM)
MIC (Pseudomonas aeruginosa): > 125 µg/mL
MIC (Candida parapsilosis [37]): 31.2 µg/mL (≈ 104 µM)
MIC (Candida albicans [43]): 31.2 µg/mL (≈ 104 µM)
SMILES: CCCCCCNCCCCCCCCCCC(=O)OC
MFC (Candida albicans [1]): 62.5 µg/mL (≈ 209 µM)
MFC (Candida albicans [3]): 31.2 µg/mL (≈ 104 µM)
MBC (Micrococcus luteus [5]): 31.2 µg/mL (≈ 104 µM)
MFC (Candida albicans [6]): 62.5 µg/mL (≈ 209 µM)
MBC (Escherichia coli [9]): > 125 µg/mL
MBC (Staphylococcus aureus [12]): 7.8 µg/mL (≈ 26 µM)
MFC (Candida albicans [16]): 31.2 µg/mL (≈ 104 µM)
MFC (Pichia kudriavzevii [17]): 31.2 µg/mL (≈ 104 µM)
MFC ([Candida] aaseri [18]): 31.2 µg/mL (≈ 104 µM)
MFC (Candida albicans [21]): 62.5 µg/mL (≈ 209 µM)
MBC (Staphylococcus aureus [22]): 7.8 µg/mL (≈ 26 µM)
MFC (Candida albicans [24]): 62.5 µg/mL (≈ 209 µM)
MFC (Candida albicans [30]): 31.2 µg/mL (≈ 104 µM)
MFC (Candida albicans [34]): 62.5 µg/mL (≈ 209 µM)
MBC (Bacillus subtilis [35]): 15.6 µg/mL (≈ 52.1 µM)
MFC (Nakaseomyces glabratus [38]): 31.2 µg/mL (≈ 104 µM)
MBC (Raoultella planticola [39]): > 125 µg/mL
MFC (Candida albicans [40]): 31.2 µg/mL (≈ 104 µM)
MFC (Pichia sporocuriosa [41]): 31.2 µg/mL (≈ 104 µM)
MFC (Candida parapsilosis [42]): 62.5 µg/mL (≈ 209 µM)
MIC (Raoultella planticola [44]): > 125 µg/mL
